Here are results for four compounds from ChEMBL document CHEMBL1275458, “First molecular characterization of group B streptococci with reduced penicillin susceptibility” (2008).

In brackets after ≈: the same amount, converted by molar mass.

The subject of assay [1] is Streptococcus agalactiae. As to the kind of experiment: Antimicrobial activity against penicillin-resistant Streptococcus agalactiae B514 by agar dilution method. Type of assay: functional. In a few lines: (§1)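 Agar dilution MICs run per the CLSI recommendation. S. pneumoniae ATCC 49619 was included as the quality control strain. β-lactams tested were penicillin G, penicillin V, ampicillin, oxacillin, cefazolin, cefepime, cefotaxime, ceftizoxime and meropenem. Test strains were S. agalactiae clinical sputum isolates and ATCC strains BAA-611 and 12403.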
(In general: In agar dilution, organisms are placed on agar that contains the substance at set levels.)

The subject of assay [2] is Streptococcus agalactiae. As to the kind of experiment: Antimicrobial activity against penicillin-resistant Streptococcus agalactiae B40 by agar dilution method. It is filed as functional. In a few lines:
as §1

In assay [3] the test system is Streptococcus agalactiae. Put plainly: Antimicrobial activity against penicillin-resistant Streptococcus agalactiae B6 by agar dilution method. It is filed as functional. The method in brief: as §1
Assay [4] deals with Streptococcus agalactiae. As to the kind of experiment: Antimicrobial activity against penicillin-resistant Streptococcus agalactiae B502 by agar dilution method. It is filed as functional. In a few lines: as §1
For assay [5], the system named is Streptococcus agalactiae. As to the kind of experiment: Antimicrobial activity against penicillin-resistant Streptococcus agalactiae B8 by agar dilution method. Type of assay: functional. The method in brief: as §1
The subject of assay [6] is Streptococcus agalactiae. As to the kind of experiment: Antimicrobial activity against penicillin-resistant Streptococcus agalactiae B503 by agar dilution method. Type of assay: functional. The method in brief:
as §1

Assay [7] deals with Streptococcus agalactiae. As to the kind of experiment: Antimicrobial activity against penicillin-resistant Streptococcus agalactiae B60 by agar dilution method. Type of assay: functional. The method in brief:
as §1

The subject of assay [8] is Streptococcus agalactiae. As to the kind of experiment: Antimicrobial activity against penicillin-susceptible Streptococcus agalactiae ATCC 12403 by agar dilution method.
The subject of assay [9] is Streptococcus agalactiae. Put plainly: Antimicrobial activity against penicillin-resistant Streptococcus agalactiae B12 by agar dilution method. Type of assay: functional. The method in brief:
as §1

In assay [10] the test system is Streptococcus agalactiae. Put plainly: Antimicrobial activity against penicillin-susceptible Streptococcus agalactiae ATCC BAA-611 by agar dilution method.
The test system of assay [11] is Streptococcus agalactiae. Put plainly: Antimicrobial activity against penicillin-resistant Streptococcus agalactiae B513 by agar dilution method. It is filed as functional. In a few lines:
as §1

For another assay, the system named is Streptococcus pneumoniae. As to the kind of experiment: Antimicrobial activity against Streptococcus pneumoniae ATCC 49619 by agar dilution method. Type of assay: functional. The method in brief:
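MIC by agar dilution per CLSI recommendations. The strain is a penicillin-susceptible S. pneumoniae quality-control strain, run alongside the clinical GBS isolates. β-lactams tested were penicillin G, penicillin V, ampicillin, oxacillin, cefazolin, cefepime, cefotaxime, ceftizoxime and meropenem.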

Assay [12] has as its system Streptococcus agalactiae. Put plainly: Antimicrobial activity against penicillin-resistant Streptococcus agalactiae B516 by agar dilution method. It is filed as functional. The method in brief:
as §1

For assay [13], the system named is Streptococcus agalactiae. As to the kind of experiment: Antimicrobial activity against penicillin-resistant Streptococcus agalactiae ATCC BAA-611 harboring PBP-2X V405A mutant gene by agar dilution method. Type of assay: functional. In a few lines:
as §1

The subject of assay [14] is Streptococcus agalactiae. As to the kind of experiment: Antimicrobial activity against penicillin-resistant Streptococcus agalactiae B10 by agar dilution method. Type of assay: functional. In a few lines:
as §1

Assay [15] relates to Streptococcus agalactiae. As to the kind of experiment: Antimicrobial activity against penicillin-resistant Streptococcus agalactiae B7 by agar dilution method. Type of assay: functional. The method in brief:
as §1

Assay [16] concerns Streptococcus agalactiae. Put plainly: Antimicrobial activity against penicillin-resistant Streptococcus agalactiae B68 by agar dilution method. Type of assay: functional. In a few lines:
as §1

Assay [17] has as its system Streptococcus agalactiae. As to the kind of experiment: Antimicrobial activity against penicillin-resistant Streptococcus agalactiae B1 by agar dilution method. Type of assay: functional. In a few lines:
as §1

For assay [18], the system named is Streptococcus agalactiae. Put plainly: Antimicrobial activity against penicillin-resistant Streptococcus agalactiae ATCC BAA-611 harboring PBP-2X Q557E mutant gene by agar dilution method. It is filed as functional. The method in brief: as §1

Turning to `CC1(C)S[C@@H]2[C@H](NC(=O)Cc3ccccc3)C(=O)N2[C@H]1C(=O)O` [PENICILLIN G], the MIC (in general, the least concentration at which growth counts as inhibited) in the assay on Streptococcus agalactiae [1] was 0.25 µg/mL (≈ 0.748 µM); against Streptococcus agalactiae [2], 0.5 µg/mL (≈ 1.5 µM); in the assay with Streptococcus agalactiae [3], 0.25 µg/mL (≈ 0.748 µM); against Streptococcus agalactiae [4] it was 0.5 µg/mL (≈ 1.5 µM); with Streptococcus agalactiae [5] it was 0.25 µg/mL (≈ 0.748 µM); against Streptococcus agalactiae [6], 0.25 µg/mL (≈ 0.748 µM). Also, the MIC amounted to 0.25 µg/mL (≈ 0.748 µM) in the assay on Streptococcus agalactiae [7]; 0.06 µg/mL (≈ 0.179 µM) against Streptococcus agalactiae [8]; 0.25 µg/mL (≈ 0.748 µM) in the assay with Streptococcus agalactiae [9]; 0.06 µg/mL (≈ 0.179 µM) in the assay with Streptococcus agalactiae [10]; 1 µg/mL (≈ 2.99 µM) in the assay on Streptococcus agalactiae [11]; 0.25 µg/mL (≈ 0.748 µM) in the assay on Streptococcus pneumoniae. Also, the MIC was 0.25 µg/mL (≈ 0.748 µM) against Streptococcus agalactiae [12]; 0.25 µg/mL (≈ 0.748 µM) against Streptococcus agalactiae [13]; 0.5 µg/mL (≈ 1.5 µM) against Streptococcus agalactiae [14]; 0.25 µg/mL (≈ 0.748 µM) with Streptococcus agalactiae [15]; 0.5 µg/mL (≈ 1.5 µM) in the assay on Streptococcus agalactiae [16]; 0.5 µg/mL (≈ 1.5 µM) in the assay with Streptococcus agalactiae [17]. The minimal inhibitory concentration (MIC) against Streptococcus agalactiae [18] came out at 0.5 µg/mL (≈ 1.5 µM).
Turning to `CO/N=C(\C(=O)N[C@@H]1C(=O)N2C(C(=O)[O-])=C(C[N+]3(C)CCCC3)CS[C@H]12)c1csc(N)n1` [CEFEPIME], the MIC with Streptococcus agalactiae [1] is 0.5 µg/mL (≈ 1.04 µM); against Streptococcus agalactiae [2], 0.25 µg/mL (≈ 0.52 µM); with Streptococcus agalactiae [3], 0.25 µg/mL (≈ 0.52 µM); against Streptococcus agalactiae [4], 0.5 µg/mL (≈ 1.04 µM); in the assay with Streptococcus agalactiae [5] it was 0.5 µg/mL (≈ 1.04 µM); against Streptococcus agalactiae [6], 0.25 µg/mL (≈ 0.52 µM). In addition, the minimum inhibitory concentration (MIC) against Streptococcus agalactiae [7] is 0.25 µg/mL (≈ 0.52 µM); with Streptococcus agalactiae [8], 0.06 µg/mL (≈ 0.125 µM); against Streptococcus agalactiae [9], 0.5 µg/mL (≈ 1.04 µM); in the assay on Streptococcus agalactiae [10] it was 0.06 µg/mL (≈ 0.125 µM); against Streptococcus agalactiae [11], 1 µg/mL (≈ 2.08 µM); against Streptococcus pneumoniae, 0.03 µg/mL (≈ 0.0624 µM). The MIC turned out to be 0.5 µg/mL (≈ 1.04 µM) against Streptococcus agalactiae [12]; 0.5 µg/mL (≈ 1.04 µM) against Streptococcus agalactiae [13]; 0.25 µg/mL (≈ 0.52 µM) in the assay on Streptococcus agalactiae [14]; 0.25 µg/mL (≈ 0.52 µM) against Streptococcus agalactiae [15]; 0.5 µg/mL (≈ 1.04 µM) in the assay with Streptococcus agalactiae [16]; 0.5 µg/mL (≈ 1.04 µM) against Streptococcus agalactiae [17]. This compound also gave an MIC in the assay on Streptococcus agalactiae [18] of 0.5 µg/mL (≈ 1.04 µM).
For the compound `C[C@@H](O)[C@H]1C(=O)N2C(C(=O)O)=C(S[C@@H]3CN[C@H](C(=O)N(C)C)C3)[C@H](C)[C@H]12` [MEROPENEM], the MIC was 0.25 µg/mL (≈ 0.652 µM) against Streptococcus agalactiae [1]; 0.06 µg/mL (≈ 0.156 µM) in the assay on Streptococcus agalactiae [2]; 0.06 µg/mL (≈ 0.156 µM) against Streptococcus agalactiae [3]; 0.25 µg/mL (≈ 0.652 µM) against Streptococcus agalactiae [4]; 0.12 µg/mL (≈ 0.313 µM) with Streptococcus agalactiae [5]; 0.12 µg/mL (≈ 0.313 µM) in the assay on Streptococcus agalactiae [6]. In addition, the MIC was found to be 0.12 µg/mL (≈ 0.313 µM) with Streptococcus agalactiae [7]; 0.03 µg/mL (≈ 0.0782 µM) in the assay with Streptococcus agalactiae [8]; 0.25 µg/mL (≈ 0.652 µM) against Streptococcus agalactiae [9]; 0.03 µg/mL (≈ 0.0782 µM) in the assay with Streptococcus agalactiae [10]; 0.25 µg/mL (≈ 0.652 µM) with Streptococcus agalactiae [11]; 0.06 µg/mL (≈ 0.156 µM) in the assay on Streptococcus pneumoniae. Besides, the MIC with Streptococcus agalactiae [12] stood at 0.12 µg/mL (≈ 0.313 µM); against Streptococcus agalactiae [13], 0.12 µg/mL (≈ 0.313 µM); with Streptococcus agalactiae [14] it was 0.06 µg/mL (≈ 0.156 µM); against Streptococcus agalactiae [15], 0.25 µg/mL (≈ 0.652 µM); against Streptococcus agalactiae [16], 0.12 µg/mL (≈ 0.313 µM); against Streptococcus agalactiae [17], 0.06 µg/mL (≈ 0.156 µM). Inhibition of growth against Streptococcus agalactiae [18] (MIC) required 0.12 µg/mL (≈ 0.313 µM).
`CC1(C)S[C@@H]2[C@H](NC(=O)COc3ccccc3)C(=O)N2[C@H]1C(=O)O` [PENICILLIN V]: the MIC in the assay with Streptococcus agalactiae [1] turned out to be 0.25 µg/mL (≈ 0.713 µM); in the assay on Streptococcus agalactiae [2], 0.5 µg/mL (≈ 1.43 µM); in the assay on Streptococcus agalactiae [3], 0.5 µg/mL (≈ 1.43 µM); in the assay with Streptococcus agalactiae [4], 0.25 µg/mL (≈ 0.713 µM); against Streptococcus agalactiae [5] it was 0.25 µg/mL (≈ 0.713 µM); against Streptococcus agalactiae [6], 0.12 µg/mL (≈ 0.342 µM). For the same compound, the MIC in the assay on Streptococcus agalactiae [7] came to 0.25 µg/mL (≈ 0.713 µM); in the assay on Streptococcus agalactiae [8] it was 0.03 µg/mL (≈ 0.0856 µM); against Streptococcus agalactiae [9] it was 0.5 µg/mL (≈ 1.43 µM); against Streptococcus agalactiae [10], 0.03 µg/mL (≈ 0.0856 µM); in the assay on Streptococcus agalactiae [11], 1 µg/mL (≈ 2.85 µM); in the assay with Streptococcus pneumoniae, 0.5 µg/mL (≈ 1.43 µM). The MIC is 0.25 µg/mL (≈ 0.713 µM) against Streptococcus agalactiae [12]; 0.12 µg/mL (≈ 0.342 µM) against Streptococcus agalactiae [13]; 0.25 µg/mL (≈ 0.713 µM) in the assay on Streptococcus agalactiae [14]; 0.12 µg/mL (≈ 0.342 µM) in the assay with Streptococcus agalactiae [15]; 0.25 µg/mL (≈ 0.713 µM) with Streptococcus agalactiae [16]; 0.25 µg/mL (≈ 0.713 µM) against Streptococcus agalactiae [17]. In addition, in the assay on Streptococcus agalactiae [18], the MIC stood at 0.5 µg/mL (≈ 1.43 µM).
